Test results: ChEMBL document CHEMBL1154414, “In vitro and in vivo activities of T-705 against arenavirus and bunyavirus infections” (Antimicrob Agents Chemother, 2007)
Activity calls are given as the source filed them. The rule behind the calls is not given here.

Experiments:
[1] = test system: Pichinde virus; assay: Antiviral activity against Pichinde virus An 4763 infected Syrian golden hamster assessed as animals with detectable virus level in liver at 15 mg/kg, po twice daily for 7 days administered 4 hrs before viral-challenge measured on day 7 of viral infection; assay type: functional
[2] = test system: Punta Toro virus; assay: Antiviral activity against Punta Toro virus Adames infected Syrian golden hamster assessed as animals with detectable virus level in liver at 60 mg/kg, po twice daily administered 4 hrs before viral challenge measured on day 4 of viral infection; assay type: functional
[3] = test system: Punta Toro virus; assay: Antiviral activity against Punta Toro virus Adames infected Syrian golden hamster assessed as mean viral titer per 0.1 mL of serum at 15 mg/kg, po twice daily administered 4 hrs before viral challenge measured on day 4 of viral infection; assay type: functional
[4] = test system: Punta Toro virus; assay: Antiviral activity against 500 PFU Punta Toro virus Adames infected C57BL/6 mouse assessed as mean serum ALT levels at 200 mg/kg, po twice daily administered 4 hrs before viral challenge measured on day 4 of viral infection; assay type: functional
Method in brief: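 Subcutaneous PTV infection was followed by oral gavage twice daily with drug suspended in 0.4% CMC. Serum was collected from 5 sacrificed mice per group (10 placebo) on day 3 or 4. ALT activity was measured by kinetic assay, and sham-infected mice set the baselines.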

[5] = test system: Punta Toro virus; assay: Antiviral activity against Punta Toro virus Adames infected Syrian golden hamster assessed as mean viral titer per 0.1 mL of serum at 60 mg/kg, po twice daily administered 4 hrs before viral challenge measured on day 4 of viral infection; assay type: functional
[6] = test system: Punta Toro virus; assay: Antiviral activity against 500 PFU Punta Toro virus Adames infected C57BL/6 mouse assessed as survival at 25 mg/kg, po twice daily for 5 days administered 4 hrs before viral challenge; assay type: functional, organism-based; set-up: dose 25 mg/kg
Method in brief: (§1)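 PTV was inoculated subcutaneously into mice in groups of 15 (25–30 placebo). Dosing was by oral gavage twice daily for 5–7 days, with T-705 suspended in 0.4% CMC and ribavirin in saline. Remaining animals were observed 21–28 days for survival and day of death. Test doses had first been checked for tolerance in uninfected animals.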

[7] = test system: Punta Toro virus; assay: Antiviral activity against 500 PFU Punta Toro virus Adames infected C57BL/6 mouse assessed as mean viral titer per 0.1 g of liver at 200 mg/kg, po twice daily administered 4 hrs before viral challenge measured on day 4 of viral infection; assay type: functional
Method in brief: (§2)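 Mice were infected subcutaneously with PTV and dosed by oral gavage twice daily; 5 per group (10 placebo) were killed on day 3 or 4. Liver homogenate or serum was serially diluted onto triplicate LLC-MK2 monolayers, and CPE was read 6–8 days later. 50% endpoints gave log10 CCID50 per 0.1 g liver or 0.1 ml serum. Detection range was 2.8–9.5; undetectable samples were assigned <2.8.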

[8] = test system: Punta Toro virus; assay: Antiviral activity against Punta Toro virus Adames infected Syrian golden hamster assessed as mean day of death at 15 mg/kg, po twice daily for 6 days administered 4 hrs before viral challenge; assay type: functional
[9] = test system: Pichinde virus; assay: Antiviral activity against Pichinde virus An 4763 infected Syrian golden hamster assessed as survival at 60 mg/kg, po twice daily for 7 days administered 4 hrs before viral-challenge; assay type: functional
[10] = test system: Pichinde virus; assay: Antiviral activity against Pichinde virus An 4763 infected Syrian golden hamster assessed as […] survival administered po twice daily for 7 days administered 4 hrs before viral-challenge; assay type: functional, organism-based
[11] = test system: Punta Toro virus; assay: Antiviral activity against 500 PFU Punta Toro virus Adames infected C57BL/6 mouse assessed as mean viral titer per 0.1 mL of serum at 10 mg/kg, po twice daily administered 4 hrs before viral challenge measured on day 3 of viral infection; assay type: functional; method in brief: as §2
[12] = test system: Punta Toro virus; assay: Antiviral activity against Punta Toro virus Adames infected Syrian golden hamster assessed as mean serum ALT levels at 60 mg/kg, po twice daily administered 4 hrs before viral challenge measured on day 4 of viral infection; assay type: functional
[13] = test system: Punta Toro virus; assay: Antiviral activity against Punta Toro virus Adames infected Syrian golden hamster assessed as survival at 15 mg/kg, po twice daily for 6 days administered 4 hrs before viral challenge; assay type: functional
[14] = test system: Punta Toro virus; assay: Antiviral activity against Punta Toro virus Adames assessed as reduction of 1 log10 unit viral titer yields after 3 to 5 days; assay type: functional
[15] = test system: Punta Toro virus; assay: Antiviral activity against Punta Toro virus Adames infected Syrian golden hamster assessed as animals with detectable virus level in serum at 60 mg/kg, po twice daily administered 4 hrs before viral challenge measured on day 4 of viral infection; assay type: functional
[16] = test system: Pichinde virus; assay: Antiviral activity against Pichinde virus An 4763 infected Syrian golden hamster assessed as mean viral titer per 0.1 g of liver at 30 mg/kg, po twice daily for 7 days administered 4 hrs before viral-challenge measured on day 7 of viral infection; assay type: functional
[17] = test system: Punta Toro virus; assay: Antiviral activity against 500 PFU Punta Toro virus Adames infected C57BL/6 mouse assessed as mean viral titer per 0.1 mL of serum at 75 mg/kg, po twice daily administered 4 hrs before viral challenge measured on day 4 of viral infection; assay type: functional; method in brief: as §2
[18] = test system: Pichinde virus; assay: Antiviral activity against Pichinde virus An 4763 infected Syrian golden hamster assessed as mean day of death at 60 mg/kg, po twice daily for 7 days administered 4 hrs before viral-challenge; assay type: functional
[19] = test system: Punta Toro virus; assay: Antiviral activity against 5000 PFU Punta Toro virus Adames infected C57BL/6 mouse assessed as survival at 30 mg/kg, po twice daily for 5 days 24 hrs post viral challenge; assay type: functional; method in brief: as §1
[20] = test system: Punta Toro virus; assay: Antiviral activity against Punta Toro virus Adames infected Syrian golden hamster assessed as mean serum ALT levels at 15 mg/kg, po twice daily administered 4 hrs before viral challenge measured on day 4 of viral infection; assay type: functional
[21] = test system: Punta Toro virus; assay: Antiviral activity against 500 PFU Punta Toro virus Adames infected C57BL/6 mouse assessed as mean day of death at 200 mg/kg, po twice daily for 5 days administered 4 hrs before viral challenge; assay type: functional
Method in brief: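 Groups of 15 mice (25–30 placebo) were inoculated subcutaneously with PTV. Drug in 0.4% carboxymethylcellulose was given by oral gavage twice daily.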

[22] = test system: Punta Toro virus; assay: Antiviral activity against 500 PFU Punta Toro virus Adames infected C57BL/6 mouse assessed as animals with detectable virus level in liver at 30 mg/kg, po twice daily administered 4 hrs before viral challenge measured on day 3 of viral infection; assay type: functional
Method in brief: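 T-705 was suspended in 0.4% carboxymethylcellulose and given by oral gavage twice daily. Mice were infected subcutaneously with PTV. Five mice per group (10 placebo) were sacrificed on day 3 or 4. Liver homogenate or serum was serially diluted onto triplicate LLC-MK2 monolayers, and CPE was read at 6–8 days. The detection limit was 2.8 log10 CCID50 per 0.1 g liver or 0.1 ml serum.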

[23] = test system: Punta Toro virus; assay: Antiviral activity against Punta Toro virus Adames infected Syrian golden hamster assessed as survival at 60 mg/kg, po twice daily for 6 days administered 4 hrs before viral challenge; assay type: functional
[24] = test system: Sandfly fever Naples virus; assay: Antiviral activity against Sandfly fever Naples virus assessed as reduction of 1 log10 unit viral titer yields after 3 to 5 days; assay type: functional
[25] = test system: Punta Toro virus; assay: Antiviral activity against 500 PFU Punta Toro virus Adames infected C57BL/6 mouse assessed as protection against viral infection at 75 mg/kg, po twice daily for 5 to 7 days; assay type: functional; method in brief: as §1
[26] = test system: Punta Toro virus; assay: Antiviral activity against 500 PFU Punta Toro virus Adames infected C57BL/6 mouse assessed as mean serum ALT levels at 75 mg/kg, po twice daily administered 4 hrs before viral challenge measured on day 4 of viral infection; assay type: functional
Method in brief: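 C57BL/6 mice received subcutaneous PTV, then oral gavage twice daily for 5–7 days. T-705 was given in 0.4% CMC and ribavirin in saline. Five mice per group (10 placebo) were killed on day 3 or 4, and serum was collected. ALT activity was measured by kinetic assay. Three sham-infected mice set baselines.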

## NC(=O)c1nc(F)cnc1O [FAVIPIRAVIR]
[1]
  Activity: 100%
[2]
  Activity: 20%
[3]
  log10CCID50: <4.1
[4]
  Activity: 37 IU/L
[5]
  log10CCID50: <3.8
[6]
  Activity: Active
[7]
  log10CCID50: <2.8
[8]
  Activity: 5.4 days
[9]
  Activity: 90%
[10]
  Activity: Dose-dependent effect
[11]
  log10CCID50: 6.2
[12]
  Activity: 17 IU/L
[13]
  survival at 15 mg/kg: 50%
[14]
  EC90: 20 µM
[15]
  Activity: 20%
[16]
  log10CCID50: 6.4
[17]
  log10CCID50: <3.3
[18]
  Activity: 22 days
[19]
  Activity: 90%
[20]
  Activity: 204 IU/L
[21]
  Activity: 8 days
[22]
  Activity: 0%
[23]
  survival at 60 mg/kg: 90%
[24]
  EC90: 3 µM

## NC(=O)c1ncn([C@@H]2O[C@H](CO)[C@@H](O)[C@H]2O)n1 [RIBAVIRIN]
[25]
  Activity: 100%
[26]
  Activity: 38 IU/L
